Assay results from ChEMBL document CHEMBL5058577, “EUbOPEN Chemogenomics Library 2 (Multiplex)” (2022).

Test system: U2OS
Test: Multiplex assay against U2OS
Type: toxicity, cell-based
Conditions: human
Method in brief: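 Compound was added to live cells that had been stained at seeding with Hoechst33342, BioTracker Green Microtubule Cytoskeleton Dye, MitoTracker Red and Annexin V Alexa Fluor 680, and imaging followed on a CQ1 microscope at 37°C and 5% CO2. CellPathfinder machine-learning gating divided cells into Hoechst high-intensity objects or normal cells, normal cells into healthy, pyknosed or fragmented nuclei, and pyknosed cells into mitotic or apoptotic. Tubulin, mitochondrial-mass and membrane-permeability phenotypes are per cents of healthy-nucleus cells.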

[1] = 12 h, 1 µM, compound concentration 1 uM, replicate 1
[2] = 12 h, 1 µM, compound concentration 1 uM, replicate 2
[3] = 12 h, 10 µM, compound concentration 10 uM, replicate 1
[4] = 12 h, 10 µM, compound concentration 10 uM, replicate 2
[5] = 24 h, 1 µM, compound concentration 1 uM, replicate 1
[6] = 24 h, 1 µM, compound concentration 1 uM, replicate 2
[7] = 24 h, 10 µM, compound concentration 10 uM, replicate 1
[8] = 24 h, 10 µM, compound concentration 10 uM, replicate 2
[9] = 48 h, 1 µM, compound concentration 1 uM, replicate 1
[10] = 48 h, 1 µM, compound concentration 1 uM, replicate 2
[11] = 48 h, 10 µM, compound concentration 10 uM, replicate 1
[12] = 48 h, 10 µM, compound concentration 10 uM, replicate 2

Compound: COc1cc(C(=O)N(CCCc2ccccc2)Cc2ccc(CC(=O)O)cc2)cc(OC)c1C
- Population Apoptotic (%) [1]: 95%
- Population Fragmented Nuclei (%) [1]: 29%
- Population Healthy Nuclei (%) [1]: 60%
- Population Hoechst High Intensity Objects (%) [1]: 4%
- Population Membrane Permeable-Phenotype (%) [1]: 7%
- Population Mitochondria Different-Phenotype (%) [1]: 4%
- Population Mitotic Cells (%) [1]: 4%
- Population Normal (%) [1]: 95%
- Population Pyknosed Nuclei (%) [1]: 10%
- Population Tubulin-Different-Phenotype (%) [1]: 4%
- Total Cell Count [1]: 228
- Population Apoptotic (%) [2]: 70%
- Population Fragmented Nuclei (%) [2]: 23%
- Population Healthy Nuclei (%) [2]: 65%
- Population Membrane Permeable-Phenotype (%) [2]: 8%
- Population Mitochondria Different-Phenotype (%) [2]: 1%
- Population Mitotic Cells (%) [2]: 30%
- Population Pyknosed Nuclei (%) [2]: 11%
- Population Tubulin-Different-Phenotype (%) [2]: 1%
- Total Cell Count [2]: 93
- Population Apoptotic (%) [3]: 82%
- Population Fragmented Nuclei (%) [3]: 22%
- Population Healthy Nuclei (%) [3]: 71%
- Population Hoechst High Intensity Objects (%) [3]: 0%
- Population Membrane Permeable-Phenotype (%) [3]: 5%
- Population Mitochondria Different-Phenotype (%) [3]: 0%
- Population Mitotic Cells (%) [3]: 17%
- Population Normal (%) [3]: 99%
- Population Pyknosed Nuclei (%) [3]: 6%
- Population Tubulin-Different-Phenotype (%) [3]: 2%
- Total Cell Count [3]: 262
- Population Apoptotic (%) [4]: 100%
- Population Fragmented Nuclei (%) [4]: 15%
- Population Healthy Nuclei (%) [4]: 79%
- Population Hoechst High Intensity Objects (%) [4]: 1%
- Population Membrane Permeable-Phenotype (%) [4]: 2%
- Population Mitochondria Different-Phenotype (%) [4]: 3%
- Population Mitotic Cells (%) [4]: 0%
- Population Normal (%) [4]: 98%
- Population Pyknosed Nuclei (%) [4]: 4%
- Population Tubulin-Different-Phenotype (%) [4]: 4%
- Total Cell Count [4]: 171
- Population Apoptotic (%) [5]: 84%
- Population Fragmented Nuclei (%) [5]: 29%
- Population Healthy Nuclei (%) [5]: 61%
- Population Hoechst High Intensity Objects (%) [5]: 2%
- Population Membrane Permeable-Phenotype (%) [5]: 7%
- Population Mitochondria Different-Phenotype (%) [5]: 6%
- Population Mitotic Cells (%) [5]: 15%
- Population Normal (%) [5]: 97%
- Population Pyknosed Nuclei (%) [5]: 9%
- Population Tubulin-Different-Phenotype (%) [5]: 4%
- Total Cell Count [5]: 288
- Population Apoptotic (%) [6]: 73%
- Population Fragmented Nuclei (%) [6]: 22%
- Population Healthy Nuclei (%) [6]: 64%
- Population Hoechst High Intensity Objects (%) [6]: 4%
- Population Membrane Permeable-Phenotype (%) [6]: 2%
- Population Mitochondria Different-Phenotype (%) [6]: 2%
- Population Mitotic Cells (%) [6]: 26%
- Population Normal (%) [6]: 95%
- Population Pyknosed Nuclei (%) [6]: 13%
- Population Tubulin-Different-Phenotype (%) [6]: 0%
- Total Cell Count [6]: 120
- Population Apoptotic (%) [7]: 94%
- Population Fragmented Nuclei (%) [7]: 18%
- Population Healthy Nuclei (%) [7]: 76%
- Population Hoechst High Intensity Objects (%) [7]: 0%
- Population Membrane Permeable-Phenotype (%) [7]: 7%
- Population Mitochondria Different-Phenotype (%) [7]: 2%
- Population Mitotic Cells (%) [7]: 5%
- Population Normal (%) [7]: 99%
- Population Pyknosed Nuclei (%) [7]: 5%
- Population Tubulin-Different-Phenotype (%) [7]: 3%
- Total Cell Count [7]: 318
- Population Apoptotic (%) [8]: 84%
- Population Fragmented Nuclei (%) [8]: 12%
- Population Healthy Nuclei (%) [8]: 80%
- Population Hoechst High Intensity Objects (%) [8]: 2%
- Population Mitochondria Different-Phenotype (%) [8]: 5%
- Population Mitotic Cells (%) [8]: 15%
- Population Normal (%) [8]: 97%
- Population Pyknosed Nuclei (%) [8]: 6%
- Population Tubulin-Different-Phenotype (%) [8]: 5%
- Total Cell Count [8]: 192
- Population Apoptotic (%) [9]: 86%
- Population Fragmented Nuclei (%) [9]: 23%
- Population Healthy Nuclei (%) [9]: 69%
- Population Hoechst High Intensity Objects (%) [9]: 3%
- Population Membrane Permeable-Phenotype (%) [9]: 5%
- Population Mitochondria Different-Phenotype (%) [9]: 2%
- Population Mitotic Cells (%) [9]: 13%
- Population Normal (%) [9]: 96%
- Population Pyknosed Nuclei (%) [9]: 7%
- Population Tubulin-Different-Phenotype (%) [9]: 4%
- Total Cell Count [9]: 408
- Population Apoptotic (%) [10]: 78%
- Population Fragmented Nuclei (%) [10]: 22%
- Population Healthy Nuclei (%) [10]: 64%
- Population Hoechst High Intensity Objects (%) [10]: 6%
- Population Membrane Permeable-Phenotype (%) [10]: 7%
- Population Mitochondria Different-Phenotype (%) [10]: 5%
- Population Mitotic Cells (%) [10]: 21%
- Population Normal (%) [10]: 93%
- Population Pyknosed Nuclei (%) [10]: 12%
- Population Tubulin-Different-Phenotype (%) [10]: 6%
- Total Cell Count [10]: 159
- Population Apoptotic (%) [11]: 93%
- Population Fragmented Nuclei (%) [11]: 18%
- Population Healthy Nuclei (%) [11]: 75%
- Population Hoechst High Intensity Objects (%) [11]: 1%
- Population Membrane Permeable-Phenotype (%) [11]: 4%
- Population Mitochondria Different-Phenotype (%) [11]: 2%
- Population Mitotic Cells (%) [11]: 6%
- Population Normal (%) [11]: 98%
- Population Pyknosed Nuclei (%) [11]: 6%
- Population Tubulin-Different-Phenotype (%) [11]: 2%
- Total Cell Count [11]: 504
- Population Apoptotic (%) [12]: 94%
- Population Fragmented Nuclei (%) [12]: 15%
- Population Healthy Nuclei (%) [12]: 71%
- Population Hoechst High Intensity Objects (%) [12]: 3%
- Population Membrane Permeable-Phenotype (%) [12]: 8%
- Population Mitochondria Different-Phenotype (%) [12]: 1%
- Population Mitotic Cells (%) [12]: 5%
- Population Normal (%) [12]: 96%
- Population Pyknosed Nuclei (%) [12]: 13%
- Population Tubulin-Different-Phenotype (%) [12]: 4%
- Total Cell Count [12]: 280

Compound: COc1ccc2c(c1)C(C(=O)N(Cc1ccc(N(C)C)cc1)c1ccc(C(C)C)cc1)CCC2.Cl (stereo unspecified)
- Population Apoptotic (%) [1]: 70%
- Population Fragmented Nuclei (%) [1]: 36%
- Population Healthy Nuclei (%) [1]: 54%
- Population Hoechst High Intensity Objects (%) [1]: 4%
- Population Membrane Permeable-Phenotype (%) [1]: 8%
- Population Mitochondria Different-Phenotype (%) [1]: 5%
- Population Mitotic Cells (%) [1]: 29%
- Population Normal (%) [1]: 95%
- Population Pyknosed Nuclei (%) [1]: 9%
- Population Tubulin-Different-Phenotype (%) [1]: 4%
- Total Cell Count [1]: 264
- Population Fragmented Nuclei (%) [2]: 17%
- Population Healthy Nuclei (%) [2]: 73%
- Population Hoechst High Intensity Objects (%) [2]: 3%
- Population Membrane Permeable-Phenotype (%) [2]: 9%
- Population Mitochondria Different-Phenotype (%) [2]: 3%
- Population Mitotic Cells (%) [2]: 30%
- Population Normal (%) [2]: 96%
- Population Pyknosed Nuclei (%) [2]: 8%
- Population Tubulin-Different-Phenotype (%) [2]: 2%
- Total Cell Count [2]: 122
- Population Apoptotic (%) [3]: 38%
- Population Fragmented Nuclei (%) [3]: 27%
- Population Healthy Nuclei (%) [3]: 50%
- Population Hoechst High Intensity Objects (%) [3]: 4%
- Population Membrane Permeable-Phenotype (%) [3]: 73%
- Population Mitochondria Different-Phenotype (%) [3]: 55%
- Population Mitotic Cells (%) [3]: 61%
- Population Normal (%) [3]: 95%
- Population Pyknosed Nuclei (%) [3]: 22%
- Population Tubulin-Different-Phenotype (%) [3]: 80%
- Total Cell Count [3]: 224
- Population Apoptotic (%) [4]: 60%
- Population Fragmented Nuclei (%) [4]: 16%
- Population Healthy Nuclei (%) [4]: 60%
- Population Membrane Permeable-Phenotype (%) [4]: 43%
- Population Mitochondria Different-Phenotype (%) [4]: 73%
- Population Mitotic Cells (%) [4]: 40%
- Population Pyknosed Nuclei (%) [4]: 23%
- Population Tubulin-Different-Phenotype (%) [4]: 58%
- Total Cell Count [4]: 113
- Population Apoptotic (%) [5]: 75%
- Population Fragmented Nuclei (%) [5]: 27%
- Population Healthy Nuclei (%) [5]: 61%
- Population Hoechst High Intensity Objects (%) [5]: 4%
- Population Membrane Permeable-Phenotype (%) [5]: 5%
- Population Mitochondria Different-Phenotype (%) [5]: 4%
- Population Mitotic Cells (%) [5]: 24%
- Population Normal (%) [5]: 95%
- Population Pyknosed Nuclei (%) [5]: 11%
- Population Tubulin-Different-Phenotype (%) [5]: 4%
- Total Cell Count [5]: 273
- Population Apoptotic (%) [6]: 100%
- Population Fragmented Nuclei (%) [6]: 18%
- Population Healthy Nuclei (%) [6]: 73%
- Population Hoechst High Intensity Objects (%) [6]: 2%
- Population Mitochondria Different-Phenotype (%) [6]: 1%
- Population Mitotic Cells (%) [6]: 0%
- Population Normal (%) [6]: 97%
- Population Pyknosed Nuclei (%) [6]: 7%
- Population Tubulin-Different-Phenotype (%) [6]: 2%
- Total Cell Count [6]: 146
- Population Apoptotic (%) [7]: 71%
- Population Fragmented Nuclei (%) [7]: 25%
- Population Healthy Nuclei (%) [7]: 50%
- Population Hoechst High Intensity Objects (%) [7]: 2%
- Population Membrane Permeable-Phenotype (%) [7]: 54%
- Population Mitochondria Different-Phenotype (%) [7]: 42%
- Population Mitotic Cells (%) [7]: 28%
- Population Normal (%) [7]: 97%
- Population Pyknosed Nuclei (%) [7]: 24%
- Population Tubulin-Different-Phenotype (%) [7]: 49%
- Total Cell Count [7]: 224
- Population Apoptotic (%) [8]: 86%
- Population Fragmented Nuclei (%) [8]: 20%
- Population Healthy Nuclei (%) [8]: 57%
- Population Hoechst High Intensity Objects (%) [8]: 9%
- Population Membrane Permeable-Phenotype (%) [8]: 45%
- Population Mitochondria Different-Phenotype (%) [8]: 53%
- Population Mitotic Cells (%) [8]: 13%
- Population Normal (%) [8]: 90%
- Population Pyknosed Nuclei (%) [8]: 22%
- Population Tubulin-Different-Phenotype (%) [8]: 48%
- Total Cell Count [8]: 115
- Population Apoptotic (%) [9]: 80%
- Population Fragmented Nuclei (%) [9]: 21%
- Population Healthy Nuclei (%) [9]: 65%
- Population Hoechst High Intensity Objects (%) [9]: 2%
- Population Membrane Permeable-Phenotype (%) [9]: 10%
- Population Mitochondria Different-Phenotype (%) [9]: 5%
- Population Mitotic Cells (%) [9]: 20%
- Population Normal (%) [9]: 97%
- Population Pyknosed Nuclei (%) [9]: 13%
- Population Tubulin-Different-Phenotype (%) [9]: 3%
- Total Cell Count [9]: 369
- Population Apoptotic (%) [10]: 93%
- Population Fragmented Nuclei (%) [10]: 17%
- Population Healthy Nuclei (%) [10]: 73%
- Population Hoechst High Intensity Objects (%) [10]: 3%
- Population Membrane Permeable-Phenotype (%) [10]: 6%
- Population Mitochondria Different-Phenotype (%) [10]: 4%
- Population Mitotic Cells (%) [10]: 6%
- Population Normal (%) [10]: 96%
- Population Pyknosed Nuclei (%) [10]: 8%
- Population Tubulin-Different-Phenotype (%) [10]: 2%
- Total Cell Count [10]: 203
- Population Apoptotic (%) [11]: 73%
- Population Fragmented Nuclei (%) [11]: 21%
- Population Healthy Nuclei (%) [11]: 47%
- Population Hoechst High Intensity Objects (%) [11]: 3%
- Population Membrane Permeable-Phenotype (%) [11]: 43%
- Population Mitochondria Different-Phenotype (%) [11]: 26%
- Population Mitotic Cells (%) [11]: 26%
- Population Normal (%) [11]: 96%
- Population Pyknosed Nuclei (%) [11]: 30%
- Population Tubulin-Different-Phenotype (%) [11]: 31%
- Total Cell Count [11]: 265
- Population Apoptotic (%) [12]: 92%
- Population Fragmented Nuclei (%) [12]: 26%
- Population Healthy Nuclei (%) [12]: 49%
- Population Hoechst High Intensity Objects (%) [12]: 8%
- Population Mitochondria Different-Phenotype (%) [12]: 36%
- Population Mitotic Cells (%) [12]: 7%
- Population Normal (%) [12]: 91%
- Population Pyknosed Nuclei (%) [12]: 24%
- Population Tubulin-Different-Phenotype (%) [12]: 42%
- Total Cell Count [12]: 126
